{"source": "ChEMBL document CHEMBL1122989", "about": "“Quantitative structure-activity relationships in cytokinin agonistic and antagonistic pyrido[2,3-d]pyrimidine derivatives: insights into receptor topology” (J Med Chem, 1985)", "data": [{"test_system": "Nicotiana tabacum", "experiment": "Effective concentration required for cytokinin activity for producing maximum response of callus yield", "type": "functional", "conditions": "not given", "procedure,_shortened": "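Callus growth assay run without kinetin, with test compounds at several concentrations in basal medium. Medium adjusted to pH 5.6 with 1 N NaOH and autoclaved at 1.0 kg/cm2 for 15 min. Callus yield was the read-out.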", "units": {"E50": "µM"}, "values": [{"molecule": "CSc1nc(Nc2cccc(C)c2)c2cccnc2n1", "E50": 1.58}, {"molecule": "CSc1nc(Nc2cc(C)cc(C)c2)c2cccnc2n1", "E50": 2.82}, {"molecule": "CSc1nc(Nc2cccc(F)c2)c2cccnc2n1", "E50": 3.39}, {"molecule": "CSc1nc(Nc2ccccc2C)c2cccnc2n1", "E50": 3.59}, {"molecule": "CSc1nc(Nc2cccc(Br)c2)c2cccnc2n1", "E50": 2.38}, {"molecule": "CSc1nc(Nc2cc(Cl)cc(Cl)c2)c2cccnc2n1", "E50": 0.84}, {"molecule": "CSc1nc(Nc2ccc(C(=O)O)cc2)c2cccnc2n1", "E50": 12.5}, {"molecule": "CSc1nc(Nc2ccc(C)c(C)c2)c2cccnc2n1", "E50": 0.92}, {"molecule": "CCc1cccc(Nc2nc(SC)nc3ncccc23)c1", "E50": 1.91}, {"molecule": "CSc1nc(Nc2cc(C)ccc2C)c2cccnc2n1", "E50": 0.96}, {"molecule": "CSc1nc(Nc2cccc(I)c2)c2cccnc2n1", "E50": 5.2}, {"molecule": "CSc1nc(Nc2cccc(O)c2)c2cccnc2n1", "E50": 5.44}, {"molecule": "CSc1nc(Nc2ccc(Cl)cc2Cl)c2cccnc2n1", "E50": 0.95}, {"molecule": "CSc1nc(Nc2cccc(C#N)c2)c2cccnc2n1", "E50": 2.15}, {"molecule": "CSc1nc(Nc2ccc(I)cc2)c2cccnc2n1", "E50": 2.21}]}, {"test_system": "not listed separately", "experiment": "Anticytokinin activity was evaluated by 50% of the callus growth on the medium with kinetin but without anti-cytokinin", "type": "functional, Nicotiana tabacum", "conditions": "read-out: I50", "procedure,_shortened": "(§1)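 Test compounds at several concentrations in basal medium containing kinetin; medium adjusted to pH 5.6 with 1 N NaOH and autoclaved at 1.0 kg/cm2 for 15 min. Callus growth was the read-out. I50 (µM) is the concentration giving 50% of the callus growth seen on kinetin medium without anticytokinin.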", "units": {"IC50": "µM"}, "values": [{"molecule": "CSc1nc(Nc2ccc(Cl)cc2)c2cccnc2n1", "IC50": 8.51}, {"molecule": "CSc1nc(Nc2ccc(Br)cc2)c2cccnc2n1", "IC50": 5.75}, {"molecule": "CSc1nc(Nc2ccc(C#N)cc2)c2cccnc2n1", "IC50": 7.56}, {"molecule": "CSc1nc(Nc2cccc(C(C)=O)c2)c2cccnc2n1", "IC50": 13.2}, {"molecule": "CSc1nc(NC2CCC2)c2cccnc2n1", "IC50": 0.72}, {"molecule": "CCCCNc1nc(SC)nc2ncccc12", "IC50": 0.27}, {"molecule": "CSc1nc(Nc2cccc([N+](=O)[O-])c2)c2cccnc2n1", "IC50": 3.55}, {"molecule": "CSc1nc(NC2CCCCC2)c2cccnc2n1", "IC50": 5.65}, {"molecule": "CSc1nc(NCC(C)C)c2cccnc2n1", "IC50": 0.54}, {"molecule": "CCOCCNc1nc(SC)nc2ncccc12", "IC50": 7.59}, {"molecule": "CNc1nc(SC)nc2ncccc12", "IC50": 2.92}, {"molecule": "CCc1ccc(Nc2nc(SC)nc3ncccc23)cc1", "IC50": 7.15}, {"molecule": "CCCCCCCNc1nc(SC)nc2ncccc12", "IC50": 4.07}, {"molecule": "CSc1nc(NC2CC2)c2cccnc2n1", "IC50": 4.9}, {"molecule": "COc1ccc(Nc2nc(SC)nc3ncccc23)cc1", "IC50": 9.42}, {"molecule": "CCCNc1nc(SC)nc2ncccc12", "IC50": 0.27}, {"molecule": "CCCCC(CC)CNc1nc(SC)nc2ncccc12", "note": "(stereo unspecified)", "IC50": 15.8}, {"molecule": "CCOc1ccc(Nc2nc(SC)nc3ncccc23)cc1", "IC50": 5.42}, {"molecule": "CCCCCCNc1nc(SC)nc2ncccc12", "IC50": 3.33}, {"molecule": "CSc1nc(NC2CCCC2)c2cccnc2n1", "IC50": 0.49}, {"molecule": "CSc1nc(Nc2ccccc2)c2cccnc2n1", "IC50": 15.8}, {"molecule": "C=CCNc1nc(SC)nc2ncccc12", "IC50": 0.4}, {"molecule": "COCCNc1nc(SC)nc2ncccc12", "IC50": 2.53}, {"molecule": "CCC(C)Nc1nc(SC)nc2ncccc12", "note": "(stereo unspecified)", "IC50": 0.86}, {"molecule": "CSc1nc(Nc2ccc(C(C)=O)cc2)c2cccnc2n1", "IC50": 8.96}, {"molecule": "CSc1nc(Nc2cccc(C(=O)O)c2)c2cccnc2n1", "IC50": 9.2}, {"molecule": "CSc1nc(NCc2ccccc2)c2cccnc2n1", "IC50": 25.2}, {"molecule": "CCC(CC)Nc1nc(SC)nc2ncccc12", "IC50": 2.72}, {"molecule": "CCCCCNc1nc(SC)nc2ncccc12", "IC50": 0.65}, {"molecule": "CSc1nc(Nc2ccc(F)cc2)c2cccnc2n1", "IC50": 2.62}]}, {"test_system": "not listed separately", "experiment": "Anticytokinin activity was evaluated by 50% of the callus growth on the medium with kinetin but without anti-cytokinin; Insoluble", "type": "functional, Nicotiana tabacum", "conditions": "not given", "procedure,_shortened": "as §1", "values": [{"molecule": "CSc1nc(Nc2ccc([N+](=O)[O-])cc2)c2cccnc2n1", "I50": "Insoluble"}]}]}
